Measured values as given in ChEMBL document CHEMBL3352122, “Design, synthesis and evaluation of 2-aminothiazole derivatives as sphingosine kinase inhibitors” (Bioorg Med Chem, 2014).
The source made the active and inactive calls. No cut-off for these calls is given here.

Test system: not listed separately
Experiment: Cytotoxicity against human U937 cells at 30 uM after 24 hrs by LDH release assay
Format: cell-based
Settings: u-937, 24 h
Method in brief: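 U937 cells seeded at 1.5 × 10⁴ cells/well, then exposed 24 h to increasing compound concentrations or DMSO vehicle. After centrifugation (250 × g, 4 min), LDH in the supernatant was measured as loss of membrane integrity. Detergent-induced maximum release was set to 100%. Three experiments, mean ± SE.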

| SMILES | Activity [%] |
| --- | --- |
| Cc1csc(Nc2nc(-c3nccs3)cs2)n1 | 0.69 |

Molecular target: T1, Sphingosine kinase 2 (Homo sapiens, UniProt Q9NRA0)
T1 sequence (Q9NRA0 whole entry): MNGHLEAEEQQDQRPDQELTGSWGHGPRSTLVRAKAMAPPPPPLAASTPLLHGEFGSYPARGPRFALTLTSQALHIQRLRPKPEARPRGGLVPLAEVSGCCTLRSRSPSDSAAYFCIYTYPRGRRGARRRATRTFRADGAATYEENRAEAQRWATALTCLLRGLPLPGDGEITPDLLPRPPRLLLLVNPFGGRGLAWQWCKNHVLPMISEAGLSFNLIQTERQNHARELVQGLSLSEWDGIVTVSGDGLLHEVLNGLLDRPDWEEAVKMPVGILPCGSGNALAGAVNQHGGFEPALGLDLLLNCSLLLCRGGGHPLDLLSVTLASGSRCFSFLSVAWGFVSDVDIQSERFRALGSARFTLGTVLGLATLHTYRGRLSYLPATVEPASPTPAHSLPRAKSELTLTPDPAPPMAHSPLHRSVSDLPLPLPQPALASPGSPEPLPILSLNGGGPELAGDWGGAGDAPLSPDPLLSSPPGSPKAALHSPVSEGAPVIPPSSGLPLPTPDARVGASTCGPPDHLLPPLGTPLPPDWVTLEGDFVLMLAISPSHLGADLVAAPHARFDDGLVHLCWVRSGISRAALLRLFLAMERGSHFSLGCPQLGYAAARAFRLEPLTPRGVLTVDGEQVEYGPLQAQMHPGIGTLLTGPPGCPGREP
Experiment: Inhibition of human recombinant Sphk2 after 60 mins by ADP2 fluorescence intensity assay
Settings: not given
Method in brief: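 Recombinant human SphK2 pre-incubated 15 min at RT with inhibitor at eight increasing concentrations, then reacted with D-erythro-sphingosine and ATP for 60 min at RT, keeping substrate conversion at 10–15% within the linear range. […] IC50 was derived from the concentration–inhibition data.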

| SMILES | IC50 [µM] |
| --- | --- |
| Cc1csc(Nc2nc(-c3nccs3)cs2)n1 | 6.5 |

Molecular target: T2, Sphingosine kinase 2 (Homo sapiens) (UniProt Q9NRA0)
T2 sequence (whole entry): T1 sequence (Q9NRA0 whole entry)
Experiment: Inhibition of human recombinant Sphk2 at 10 uM after 60 mins by ADP2 fluorescence intensity assay
Settings: not given
Method in brief: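 Human recombinant SphK2 (stock 0.5 mg/mL in Tris-HCl pH 8.0/imidazole/DTT/glycerol) pre-incubated 15 min at RT with compound at 10 µM or DMSO. Reaction with D-erythro-sphingosine and ATP ran 60 min at RT at 10–15% substrate conversion. ADP was read by Transcreener ADP² FI competitive fluorescence against an ATP/ADP standard curve. % inhibition vs DMSO given as mean ± SEM of five independent experiments, one-sample t-test.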

| SMILES | inhibition |
| --- | --- |
| COc1ccccc1Nc1nc(C23CC4CC(CC(C4)C2)C3)cs1 | 19% |
| COc1cc(Nc2nc(-c3ccc(Cl)cc3)cs2)cc(OC)c1OC | inactive |
| c1cc2c(cc1Nc1nc(C34CC5CC(CC(C5)C3)C4)cs1)OCO2 | 41.3% |
| COc1ccc(Nc2nc(C34CC5CC(CC(C5)C3)C4)cs2)cc1 | inactive |
| Oc1ccc(Nc2nc(-c3nccs3)cs2)cc1 | inactive |
| CC(C)c1ccc(Nc2nc(C34CC5CC(CC(C5)C3)C4)cs2)cc1 | inactive |
| CN(C)c1ccc(Nc2nc(C34CC5CC(CC(C5)C3)C4)cs2)cc1 | inactive |
| COc1cc(/C=C/C(=O)Nc2nc(-c3ccc(Cl)cc3)cs2)cc(OC)c1OC | 32% |
| COc1cc(Nc2nc(C34CC5CC(CC(C5)C3)C4)cs2)cc(OC)c1OC | 20.8% |
| COc1cc(Nc2nc(C34CC5CC(CC(C5)C3)C4)c(C)s2)cc(OC)c1OC | 21.5% |
| CSc1ccc(Nc2nc(C34CC5CC(CC(C5)C3)C4)cs2)cc1 | 18.6% |
| Clc1ccc(-c2csc(Nc3ccc4c(c3)OCCO4)n2)cc1 | inactive |
| Cc1csc(Nc2nc(-c3ccc(Cl)cc3)c(C)s2)n1 | 19.2% |
| c1cc2c(cc1Nc1nc(C34CC5CC(CC(C5)C3)C4)cs1)OCCO2 | 31.7% |
| CSc1ccc(Nc2nc(C34CC5CC(CC(C5)C3)C4)c(C)s2)cc1 | inactive |
| Cc1csc(Nc2nc(-c3nccs3)cs2)n1 | 50% |
| Cc1csc(Nc2nc(C34CC5CC(CC(C5)C3)C4)c(C)s2)n1 | 20.9% |
| COc1cc(/C=C/C(=O)Nc2nccs2)cc(OC)c1OC | 26.6% |
| Cc1sc(Nc2ccc(O)cc2)nc1-c1ccc(Cl)cc1 | inactive |
| COc1ccc(/C=C/C(=O)Nc2nccs2)cc1OC | 26.5% |
| COc1ccc(Nc2nc(-c3ccc(Cl)cc3)c(C)s2)cc1 | inactive |
| COc1ccc(/C=C/C(=O)Nc2nc(-c3ccc(Cl)cc3)cs2)cc1OC | 31.7% |
| COc1ccc(Nc2nc(C34CC5CC(CC(C5)C3)C4)cs2)cc1OC | inactive |
| CSc1ccc(Nc2nc(-c3ccc(Cl)cc3)c(C)s2)cc1 | inactive |
| Cc1cc(CS(=O)(=O)c2ccccc2)cc(OCc2ccc(CN3CCC[C@@H]3CO)cc2)c1 | 14.7% |
| COc1cc(Nc2nc(-c3ccc(Cl)cc3)c(C)s2)cc(OC)c1OC | inactive |
| COc1ccccc1Nc1nc(C23CC4CC(CC(C4)C2)C3)c(C)s1 | 41.6% |

Now from value to molecule:

| inhibition | SMILES |
| --- | --- |
| inactive | CC(C)c1ccc(Nc2nc(-c3ccc(Cl)cc3)cs2)cc1 |
| inactive | FC(F)(F)c1ccc(Nc2nc(-c3ccc(Cl)cc3)cs2)cc1 |
| inactive | COc1ccc(Nc2nc(-c3ccc(Cl)cc3)cs2)cc1 |
| inactive | COc1ccccc1Nc1nc(-c2ccc(Cl)cc2)cs1 |
| inactive | COc1ccc(Nc2nc(-c3ccc(Cl)cc3)cs2)cc1OC |
| inactive | CN(C)c1ccc(Nc2nc(-c3ccc(Cl)cc3)cs2)cc1 |
| inactive | Oc1ccccc1Nc1nc(-c2ccc(Cl)cc2)cs1 |
| 15.5% | Oc1ccc(Nc2nc(-c3ccc(Cl)cc3)cs2)cc1 |
| inactive | CSc1ccc(Nc2nc(-c3ccc(Cl)cc3)cs2)cc1 |
| inactive | FC(F)(F)Oc1ccc(Nc2nc(-c3ccc(Cl)cc3)cs2)cc1 |
| inactive | FC(F)(F)c1cc(Nc2nc(-c3ccc(Cl)cc3)cs2)cc(C(F)(F)F)c1 |
| inactive | Oc1cccc(Nc2nc(-c3ccc(Cl)cc3)cs2)c1 |
| inactive | OCc1ccc(Nc2nc(-c3ccc(Cl)cc3)cs2)cc1 |
| inactive | Clc1ccc(-c2csc(Nc3ccc4c(c3)OCO4)n2)cc1 |
| 10.3% | Oc1ccc(Nc2nc(-c3ccc(Br)cc3)cs2)cc1 |
